Test results published in ChEMBL document CHEMBL2417498, “Design and synthesis of 6,7-methylenedioxy-4-substituted phenylquinolin-2(1H)-one derivatives as novel anticancer agents that induce apoptosis with cell cycle arrest at G2/M phase” (Bioorg Med Chem, 2013).
Activity calls are given as the source filed them. No cut-off for these calls is given here.

Legend:
[1] = Cell cycle arrest in human H460 cells assessed as accumulation at sub G1 phase at 1 uM after 24 hrs by propidium iodide staining-based FACS analysis (reference value: 3.07%); type: functional; conditions: NCI-H460
Outline: (§1)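 H460 cells treated 24 h with 1.0, 2.5 or 5.0 µM; washed in PBS, fixed overnight in 70% ice-cold ethanol at −20 °C, stained 30 min in the dark with 0.1% Triton X-100, 0.2 mg/mL RNase and 20 µg/mL propidium iodide; DNA content by flow cytometry, phase distribution from histogram modelling.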

HL-60 [2] = experiment: Decrease in cyclin B1 expression in human HL60 cells at 0.25 to 1 uM after 24 hrs by Western blot analysis; type: functional, cell-based
Outline: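 HL-60 cells treated 24 h at the indicated concentrations, harvested, lysed (30 min on ice, 12,000 g spin), protein by Bradford; samples run on 10% SDS-PAGE, transferred to nitrocellulose, immunodetected by chemiluminescence.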

HL-60 [3] = experiment: Cell cycle arrest in human HL60 cells assessed as accumulation at sub G1 phase at 0.5 uM after 24 hrs by propidium iodide staining-based FACS analysis (reference value: 0.35%); type: functional
[4] = Cytotoxicity against human Hep3B cells after 48 hrs by MTT assay; type: functional, cell-based, Hep 3B2
Outline: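 Detroit 551 normal skin cells and Hep 3B hepatoma cells grown in DMEM with 10% FBS, penicillin/streptomycin and 1% L-glutamine at 37 °C, 5% CO2. Log-phase cells treated with vehicle or a range of concentrations for 48 h. MTT reduction read at 570 nm. IC50 (50% proliferation inhibition) taken from 3 independent experiments.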

[5] = Cell cycle arrest in human H460 cells assessed as accumulation at S phase at 1 uM after 24 hrs by propidium iodide staining-based FACS analysis (reference value: 43.08%); type: functional; conditions: NCI-H460; outline: as §1
HL-60 [6] = experiment: Cell cycle arrest in human HL60 cells assessed as accumulation at sub G1 phase at 1.0 uM after 24 hrs by propidium iodide staining-based FACS analysis (reference value: 0.35%); type: functional
HL-60 [7] = experiment: Cell cycle arrest in human HL60 cells assessed as accumulation at G2/M phase at 0.25 uM after 24 hrs by propidium iodide staining-based FACS analysis (reference value: 10.51%); type: functional
A498 = experiment: Cytotoxicity against human A498 cells after 48 hrs by MTT assay; type: functional, cell-based; conditions: A498, 48 h
Outline: (§2)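 Log-phase tumour cells grown in RPMI-1640 with 10% FBS, penicillin/streptomycin and 1% L-glutamine at 37 °C, 5% CO2. Cells treated with vehicle or a range of concentrations for 48 h. Growth measured by MTT reduction, absorbance at 570 nm. IC50 is the concentration giving 50% proliferation inhibition, from 3 independent experiments.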

[8] = Cell cycle arrest in human H460 cells assessed as accumulation at S phase at 2.5 uM after 24 hrs by propidium iodide staining-based FACS analysis (reference value: 43.08%); type: functional; conditions: NCI-H460; outline: as §1
HL-60 [9] = experiment: Cell cycle arrest in human HL60 cells assessed as accumulation at G0/G1 phase at 1 uM after 24 hrs by propidium iodide staining-based FACS analysis (reference value: 39.80%); type: functional
[10] = Cell cycle arrest in human H460 cells assessed as accumulation at sub G1 phase at 2.5 uM after 24 hrs by propidium iodide staining-based FACS analysis (reference value: 3.07%); type: functional; conditions: NCI-H460; outline: as §1
HL-60 [11] = experiment: Cell cycle arrest in human HL60 cells assessed as accumulation at S phase at 1 uM after 24 hrs by propidium iodide staining-based FACS analysis (reference value: 49.69%); type: functional
HL-60 [12] = experiment: Cell cycle arrest in human HL60 cells assessed as accumulation at G0/G1 phase at 0.25 uM after 24 hrs by propidium iodide staining-based FACS analysis (reference value: 39.80%); type: functional
HL-60 [13] = experiment: Induction of apoptosis in human HL60 cells assessed as appearance of apoptotic bodies at 0.25 to 1 uM after 24 hrs by Hoechst 33258 staining-based microscopy; type: functional, cell-based
Outline: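 HL-60 seeded at 1×10⁵ cells/well, treated 24 h with 0.25, 0.5 or 1.0 µM; nuclei stained 10 min with 5 µg/mL Hoechst 33258, PBS-washed twice, fixed 10 min in 4% PFA at 25 °C; apoptotic morphology imaged by fluorescence microscopy against 0.1% DMSO-treated cells.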

HL-60 [14] = experiment: Cytotoxicity against human HL60 cells after 48 hrs by MTT assay; type: functional, cell-based; conditions: HL-60, 48 h; outline: as §2
[15] = Cell cycle arrest in human H460 cells assessed as accumulation at G2/M phase at 5 uM after 24 hrs by propidium iodide staining-based FACS analysis (reference value: 10.73%); type: functional; conditions: NCI-H460; outline: as §1

COc1ccc(-c2cc(=O)[nH]c3cc4c(cc23)OCO4)c(OC)c1
Activity [1]: 10.8%
Activity (HL-60 [2]): Active
Activity (HL-60 [3]): 27.86%
IC50 [4]: 1 µM
Activity [5]: 44.1%
Activity (HL-60 [6]): 19.65%
Activity (HL-60 [7]): 11.87%
IC50 (A498): 48 µM
Activity [8]: 18.8%
Activity (HL-60 [9]): 12.46%
Activity [10]: 11.7%
Activity (HL-60 [11]): 46.99%
Activity (HL-60 [12]): 41.36%
Activity (HL-60 [13]): Active
IC50 (HL-60 [14]): 0.4 µM
Activity [15]: 68.2%
